Reference: ChEMBL document CHEMBL1155706, “Vertilecanins: new phenopicolinic acid analogues from Verticillium lecanii” (2001)
Active and inactive are the calls of the source. No cut-off for these calls is given here.

How the values were obtained:
[1] = system: Helicoverpa zea; assay: Antiinsectan activity in Helicoverpa zea at 100 ppm; format: functional, organism-based
Outline: (§1)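 Test material was mixed into the H. zea diet at the stated ppm level (100 or 1500 ppm). Activity was scored as the reduction in weight gain relative to controls.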

[2] = system: Bacillus subtilis; assay: Antibacterial activity against Bacillus subtilis ATCC 6051 at 100 ug/disk by standard disk diffusion assay; format: functional
Outline: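 Standard paper-disk diffusion test with 100 μg loaded per disk against B. subtilis ATCC 6051. Read-out is the diameter of the inhibition zone in mm.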

[3] = system: Helicoverpa zea; assay: Antiinsectan activity in Helicoverpa zea assessed as reduction in weight gain at 1500 ppm relative to control; format: functional; parameters: scale not given: the % may be the effect or the level left; outline: as §1

Row | SMILES | Activity [1] | Activity [2] | Activity [3] [%] | zone of inhibition at 100 µg/disc ([2]; read-out: IZ) [mm]
1 | O=C(O)/C=C/CCCCCCC(=O)O | inactive | – | – | –
2 | O=C(O)CNC(=O)c1ccc([C@H](O)c2ccccc2)cn1 | inactive | inactive | – | –
3 | COC(=O)c1ccc([C@H](O)c2ccccc2)cn1 | inactive | – | – | –
4 | COC(=O)CNC(=O)c1ccc(C(=O)c2ccccc2)cn1 | inactive | – | – | –
5 | O=C(O)c1ccc([C@H](O)c2ccccc2)cn1 [VERTILECANIN A] | inactive | – | 49 | 8
6 | O=C(O)CCCCCC/C=C/CO | inactive | inactive | – | –
7 | COC(=O)CNC(=O)c1ccc([C@H](O)c2ccccc2)cn1 | inactive | – | – | –
